Measured values as given in ChEMBL document CHEMBL5131576, “Turning the Other Cheek: Influence of the cis-Tetrafluorocyclohexyl Motif on Physicochemical and Metabolic Properties” (ACS Med Chem Lett, 2022).
Converted amounts (≈) assume the structure as drawn.

Tests used:
[1] = Permeability across apical to basolateral side in MDCK cells pgp knock out incubated up to 180 mins by LC_MS/MS analysis; type: ADME, cell-based, Canis lupus familiaris; details: dog, read-out: permeability
Summary of the method: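 MDCK cells with the endogenously expressed canine MDR1 gene knocked out; transport measured in the apical-to-basolateral direction; apparent permeability reported in 10^-6 cm/s.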

[2] = Kinetic solubility of the compound; type: physicochemical

| Papp A→B at 3 h [1] [×10⁻⁶ cm/s] | Kinetic_solubility [2] | solubility kinetic [2] [µM] | Compound |
| --- | --- | --- | --- |
| 16 | – | – | N#CCC(=O)Nc1ccc([C@H]2[C@@H](F)[C@@H](F)C[C@@H](F)[C@H]2F)cc1 |
| 6.7 | – | – | O=C(c1ccc([C@H]2[C@@H](F)[C@@H](F)C[C@@H](F)[C@H]2F)cc1)N1CC(O)C1 |
| – | < 1 µM | – | O=C(COCC(F)F)Nc1ccc(C2CCCCC2)cc1 |
| 23 | – | – | O=C(NCCc1cccnc1)c1ccc(C2CCCCC2)cc1 |
| 9.4 | – | – | COCCN(C)C(=O)c1ccc([C@H]2[C@@H](F)[C@@H](F)C[C@@H](F)[C@H]2F)cc1 |
| 0.6 | – | – | CC(=O)N1CC(C(=O)Nc2ccc([C@H]3[C@@H](F)[C@@H](F)C[C@@H](F)[C@H]3F)cc2)C1 |
| 2.1 | – | – | O=C(NCc1cc[nH]n1)c1ccc([C@H]2[C@@H](F)[C@@H](F)C[C@@H](F)[C@H]2F)cc1 |
| 12.1 | – | – | CN(Cc1cccnc1)C(=O)c1ccc(C2CCCCC2)cc1 |
| 20.3 | Soluble | – | CN1CCN(C(=O)c2ccc(C3CCCCC3)cc2)CC1 |
| – | Soluble | – | NS(=O)(=O)c1cccc(-c2ccc(C3CCCCC3)cc2)c1 |
| 15 | – | – | O=C(Cc1cccnc1)Nc1ccc([C@H]2[C@@H](F)[C@@H](F)C[C@@H](F)[C@H]2F)cc1 |
| 3.5 | – | – | O=C(NCCN1CCCC1=O)c1ccc([C@H]2[C@@H](F)[C@@H](F)C[C@@H](F)[C@H]2F)cc1 |
| – | < 1 µM | – | O=C(CC1CCOCC1)Nc1ccc(C2CCCCC2)cc1 |
| 10.9 | Soluble | – | CN1CCN(C(=O)c2ccc(C3CCCCC3)cc2)CC1=O |
| 18.6 | – | – | N#CCC(=O)Nc1ccc(C2CCCCC2)cc1 |
| 18.7 | – | – | CN(CCC#N)C(=O)c1ccc(C2CCCCC2)cc1 |
| 35.9 | – | – | O=C(NCC1CCOCC1)c1ccc(C2CCCCC2)cc1 |
| 3.7 | – | – | CN(C)CCC(=O)Nc1ccc([C@H]2[C@@H](F)[C@@H](F)C[C@@H](F)[C@H]2F)cc1 |
| 0.4 | – | – | NC(=O)CCNC(=O)c1ccc([C@H]2[C@@H](F)[C@@H](F)C[C@@H](F)[C@H]2F)cc1 |
| 0.9 | – | – | O=C(Cn1ccnc1)Nc1ccc([C@H]2[C@@H](F)[C@@H](F)C[C@@H](F)[C@H]2F)cc1 |
| – | – | 136 (≈ 46.4 µg/mL) | O=C(Nc1ccc([C@H]2[C@@H](F)[C@@H](F)C[C@@H](F)[C@H]2F)cc1)c1cn[nH]c1 |
| 10.8 | – | – | CN(C)CCC(=O)Nc1ccc(C2CCCCC2)cc1 |

| Papp A→B at 3 h [1] [×10⁻⁶ cm/s] | Kinetic_solubility [2] | solubility kinetic [2] [µM] | Compound |
| --- | --- | --- | --- |
| 29.5 | – | – | CC(C(=O)Nc1ccc(C2CCCCC2)cc1)n1cncn1 (configuration not stated) |
| 8.1 | – | – | CN(CCC#N)C(=O)c1ccc([C@H]2[C@@H](F)[C@@H](F)C[C@@H](F)[C@H]2F)cc1 |
| 5.5 | – | – | CC(C(=O)Nc1ccc([C@H]2[C@@H](F)[C@@H](F)C[C@@H](F)[C@H]2F)cc1)n1cncn1 (some centres not stated) |
| 18.7 | – | – | CC(=O)N1CC(C(=O)Nc2ccc(C3CCCCC3)cc2)C1 |
| 19.9 | < 1 µM | – | O=C(Cc1cccnc1)Nc1ccc(C2CCCCC2)cc1 |
| 20.3 | – | – | O=C(NCC1CCOCC1)c1ccc([C@H]2[C@@H](F)[C@@H](F)C[C@@H](F)[C@H]2F)cc1 |
| 26 | Soluble | – | O=C(c1ccc(C2CCCCC2)cc1)N1CC(O)C1 |
| 15.5 | – | – | O=C(NCCN1CCCC1=O)c1ccc(C2CCCCC2)cc1 |
| 16.7 | – | – | O=C(NCc1cc[nH]n1)c1ccc(C2CCCCC2)cc1 |
| – | < 1 µM | – | O=C(Nc1ccc(C2CCCCC2)cc1)c1cn[nH]c1 |
| 14.7 | – | – | NC(=O)CCNC(=O)c1ccc(C2CCCCC2)cc1 |
| 9.4 | – | – | COCCN(C)C(=O)c1ccc(C2CCCCC2)cc1 |
| – | Soluble | – | c1ncc(-c2ccc(C3CCCCC3)cc2)cn1 |
| – | Soluble | – | CN1CCC(c2ccc(-c3ccc(C4CCCCC4)cc3)cn2)CC1 |
| 4.5 | – | – | CN1CCN(C(=O)c2ccc([C@H]3[C@@H](F)[C@@H](F)C[C@@H](F)[C@H]3F)cc2)CC1=O |
| 18.6 | – | – | CN1CCN(C(=O)c2ccc([C@H]3[C@@H](F)[C@@H](F)C[C@@H](F)[C@H]3F)cc2)CC1 |
| 18.1 | – | – | COCCC(=O)Nc1ccc([C@H]2[C@@H](F)[C@@H](F)C[C@@H](F)[C@H]2F)cc1 |
| – | < 1 µM | – | O=C(Nc1ccc(C2CCCCC2)cc1)[C@H]1CC1(F)F |
| 11.1 | – | – | O=C(Cn1ccnc1)Nc1ccc(C2CCCCC2)cc1 |
| 22.2 | – | – | COCCC(=O)Nc1ccc(C2CCCCC2)cc1 |
| 16.3 | – | – | CN(Cc1cccnc1)C(=O)c1ccc([C@H]2[C@@H](F)[C@@H](F)C[C@@H](F)[C@H]2F)cc1 |
